Structures are written as SMILES.

The values below come from ChEMBL document CHEMBL2417436, “Synthesis and biological effects of novel 2-amino-3-(4-chlorobenzoyl)-4-substituted thiophenes as allosteric enhancers of the A1 adenosine receptor” (Eur J Med Chem, 2013).

The target in experiment [1] is T1, Adenosine receptor A1 (Homo sapiens) (UniProt P30542).
T1 sequence (whole entry): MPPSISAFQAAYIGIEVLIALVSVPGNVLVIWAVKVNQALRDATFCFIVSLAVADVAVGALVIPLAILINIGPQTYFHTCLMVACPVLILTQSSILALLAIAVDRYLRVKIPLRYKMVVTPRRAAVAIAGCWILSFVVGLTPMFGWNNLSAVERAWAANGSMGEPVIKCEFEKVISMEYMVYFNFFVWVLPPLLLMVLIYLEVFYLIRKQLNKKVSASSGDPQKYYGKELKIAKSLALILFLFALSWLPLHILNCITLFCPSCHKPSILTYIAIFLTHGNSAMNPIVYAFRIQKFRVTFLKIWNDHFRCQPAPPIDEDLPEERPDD
The experiment is described as follows: Allosteric enhancement of human adenosine A1 receptor expressed in CHO cells assessed as increase of CCPA Ki at 10 uM after 90 mins by [3H]DPCPX radioligand binding assay. The format is cell-based. Summed up:
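hA1CHO membranes (50 mM Tris-HCl, pH 7.4, adenosine deaminase-treated). [3H]DPCPX 1 nM competed by CCPA (0.01 nM–1 μM) with or without test compound at 10 μM. Triplicate, 90 min at 25 °C. Nonspecific binding taken with 1 μM DPCPX. Filtration, then scintillation counting. Ki by Cheng–Prusoff. Shift = Ki(CCPA)/Ki(CCPA+enhancer). Mean ± SEM, n=3.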

Experiment [2] concerns the target T1, Adenosine receptor A1 (Homo sapiens). The experiment is described as follows: Allosteric enhancement of human adenosine A1 receptor expressed in CHO cells assessed as increase of [3H]CCPA Bmax at 10 uM after 90 mins. The format is cell-based. Summed up:
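Saturation of [3H]CCPA (0.05–20 nM) on hA1CHO membranes in 50 mM Tris-HCl, pH 7.4, with or without compound at final 10 μM. Triplicate, 25 °C, 90 min. Nonspecific binding defined with 1 μM R-PIA. Filter-bound radioactivity counted. KD and Bmax fitted by weighted nonlinear least squares; Bmax shift versus control. Mean ± SEM, n=3.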

Experiment [3] has as its target Adenosine receptor A2a (Homo sapiens) (UniProt P29274). In words: Displacement of [3H]ZM 241385 from human adenosine A2A receptor expressed in CHO cells at 10 uM after 60 mins by scintillation counting. The class given is cell-based. Summed up: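 hA2ACHO membranes in 50 mM Tris HCl, 10 mM MgCl2, pH 7.4, 4 °C for 60 min. [3H]ZM 241385 given as 1 nM in methods and 2 nM in table footnote. Compound at 10 μM from 100-fold DMSO stock, 1% DMSO final. Nonspecific binding with 1 μM ZM 241385. Filtration and scintillation counting. Percent inhibition of control specific binding, ±SEM, n=3.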

The target in experiment [4] is T1, Adenosine receptor A1 (Homo sapiens). In words: Allosteric enhancement of human adenosine A1 receptor expressed in CHO cells assessed as inhibition of CCPA-induced cAMP production at 100 nM after 10 mins. The class given is functional, cell-based. The essentials:
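Intact hA1CHO cells (10⁶/mL) in phosphate buffer with adenosine deaminase 1.0 IU/mL and Ro 20-1724 0.5 mM, preincubated 10 min at 37 °C. Compound 100 nM plus CCPA 1 pM added for 10 min, then forskolin 1 μM for 5 min. Stopped with cold 6% TCA, ether-extracted. cAMP measured by [3H]-cAMP competition with adrenal binding protein (4 °C, 150 min). pmol/10⁶ cells, mean ± SEM of three.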
A general note: Cyclic AMP is a second messenger, typically raised through Gs and lowered through Gi signalling.

For experiment [5] the target is unchanged. In words: Allosteric enhancement of human adenosine A1 receptor expressed in CHO cells assessed as inhibition of forskolin-induced cAMP production at 10 uM after 10 mins. The format is functional, cell-based. The essentials:
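Whole hA1CHO cells (10⁶/mL) preincubated 10 min at 37 °C in phosphate buffer with adenosine deaminase (1.0 IU/mL) and Ro 20-1724 (0.5 mM). Compound alone at 10 μM for a further 10 min; forskolin 1 μM for 5 min. TCA stop, ether extraction, cAMP by [3H]-cAMP protein-binding competition assay. Expressed as pmol/10⁶ cells; mean ± SEM, three experiments.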

Experiment [6] has the same target. The experiment is described as follows: Displacement of [3H]DPCPX from human adenosine A1 receptor expressed in CHO cells at 10 uM after 120 mins by scintillation counting. (Displacement assays read how much labelled ligand stays bound in the presence of the test substance.)
For experiment [7], the target named is T2, Adenosine receptor A3 (Homo sapiens) (UniProt P0DMS8).
T2 sequence (whole entry): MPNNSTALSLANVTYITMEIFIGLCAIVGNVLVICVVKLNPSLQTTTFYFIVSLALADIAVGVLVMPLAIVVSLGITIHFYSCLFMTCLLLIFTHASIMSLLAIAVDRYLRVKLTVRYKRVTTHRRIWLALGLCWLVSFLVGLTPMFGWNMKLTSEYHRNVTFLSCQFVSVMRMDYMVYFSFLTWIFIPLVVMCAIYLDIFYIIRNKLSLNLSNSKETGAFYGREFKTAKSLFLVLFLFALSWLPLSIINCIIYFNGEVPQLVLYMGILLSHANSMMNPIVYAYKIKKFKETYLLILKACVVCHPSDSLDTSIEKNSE
The experiment is described as follows: Displacement of [3H]MRE-3008-F20 from human adenosine A3 receptor expressed in CHO cells at 10 uM after 120 mins by scintillation counting.

Chain of Adenosine receptor A2a (Homo sapiens) (P29274 whole entry): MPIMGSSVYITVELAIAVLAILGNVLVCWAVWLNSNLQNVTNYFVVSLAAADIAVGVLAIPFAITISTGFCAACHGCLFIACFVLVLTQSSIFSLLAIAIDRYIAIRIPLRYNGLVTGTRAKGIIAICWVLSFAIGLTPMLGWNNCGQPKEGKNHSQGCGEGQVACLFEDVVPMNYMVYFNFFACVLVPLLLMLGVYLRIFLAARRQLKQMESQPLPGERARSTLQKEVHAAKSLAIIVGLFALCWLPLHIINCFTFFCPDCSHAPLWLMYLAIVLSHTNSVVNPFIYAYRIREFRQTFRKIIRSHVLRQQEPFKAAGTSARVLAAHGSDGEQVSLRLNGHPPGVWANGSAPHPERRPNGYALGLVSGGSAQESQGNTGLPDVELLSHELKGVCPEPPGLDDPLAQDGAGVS

Usually inhibition stands for the relative decrease from the control value, in per cent. In the case of `COc1ccc2c(c1)cc1n2CCN(Cc2csc(N)c2C(=O)c2ccc(Cl)cc2)C1`, the fold change (FC) in experiment [1] is 3.7; in experiment [2] it was 4.8. In addition, the inhibition came to 0% in experiment [3]; 41% in experiment [4]; 43% in experiment [5]; 1% in experiment [6]; 6% in experiment [7].

Regarding `Nc1scc(CN2CCn3c(cc4cc(Cl)ccc43)C2)c1C(=O)c1ccc(Cl)cc1`, the fold change (FC) worked out at 6.9 in experiment [1] and 7.4 in experiment [2]. The inhibition in experiment [3] is 0%; in experiment [4] it was 60%; in experiment [5] it was 64%; in experiment [6], 4%; in experiment [7], 4%.

For `Nc1sc(-c2ccccc2)c(CN2CCCCC2)c1C(=O)c1ccc(Cl)cc1`, the fold change (FC) in experiment [1] stood at 2.7; in experiment [2], 2.9. Also, the inhibition in experiment [3] turned out to be 1%; in experiment [4], 22%; in experiment [5], 24%; in experiment [6] it was 1%; in experiment [7], 7%.

Consider `CN(Cc1c(-c2ccccc2)sc(N)c1C(=O)c1ccc(Cl)cc1)C(C)(C)C`, for which the fold change (FC) in experiment [1] and in experiment [2] was 1.3 throughout. Besides, the inhibition in experiment [3] amounted to 1%; in experiment [4], 13%; in experiment [5] it was 10%; in experiment [6] it was 5%; in experiment [7] it was 10%.

On to `CC(C)c1ccc(OCc2csc(N)c2C(=O)c2ccc(Cl)cc2)cc1`, for which the fold change (FC) in experiment [1] stood at 1.5; in experiment [2] it was 1.8. Further, the inhibition in experiment [3] turned out to be 1%; in experiment [4], 18%; in experiment [5] it was 15%; in experiment [6] it was 3%; in experiment [7], 9%.

Consider `Nc1scc(CN2CCc3[nH]c4ccc(Cl)cc4c3C2)c1C(=O)c1ccc(Cl)cc1`, for which the fold change (FC) in experiment [1] came to 1.1; in experiment [2] it was 1.2. In addition, the inhibition was 1% in experiment [3]; 13% in experiment [4]; 8% in experiment [5]; 2% in experiment [6]; 1% in experiment [7].

On to `C=CCN(CC=C)Cc1c(Br)sc(N)c1C(=O)c1ccc(Cl)cc1`, for which the fold change (FC) in experiment [1] and in experiment [2] was 1.2 each time. Also, the inhibition in experiment [3] worked out at 1%; in experiment [4], 13%; in experiment [5], 8%; in experiment [6], 6%; in experiment [7], 8%.

With `Nc1scc(CN2CCC3(CC2)Oc2ccccc2O3)c1C(=O)c1ccc(Cl)cc1`, the fold change (FC) in experiment [1] was 4.7; in experiment [2], 5.1. Further, the inhibition in experiment [3] is 1%; in experiment [4], 43%; in experiment [5], 45%; in experiment [6], 1%; in experiment [7], 5%.

For the compound `CN(Cc1csc(N)c1C(=O)c1ccc(Cl)cc1)c1ccccc1`, the fold change (FC) amounted to 2.2 in experiment [1] and 2.4 in experiment [2]. Also, the inhibition in experiment [3] came out at 1%; in experiment [4] it was 16%; in experiment [5], 18%; in experiment [6] it was 1%; in experiment [7], 9%.

As for `CN(C)Cc1c(-c2ccccc2)sc(N)c1C(=O)c1ccc(Cl)cc1`, the results for the fold change (FC) in experiment [1] and in experiment [2] were 1 and 1.1, respectively. The inhibition is 1% in experiment [3]; 10% in experiment [4]; 6% in experiment [5]; 1% in experiment [6]; 2% in experiment [7].

With `CCN(CC)Cc1csc(N)c1C(=O)c1ccc(Cl)cc1`, the fold change (FC) in experiment [1] and in experiment [2] was 1 throughout. Also, the inhibition in experiment [3] turned out to be 1%; in experiment [4] it was 12%; in experiment [5], 5%; in experiment [6], 0%; in experiment [7], 2%.

In the case of `Nc1scc(CN2CCN3c4ccccc4CC3C2)c1C(=O)c1ccc(Cl)cc1` (configuration not stated), the results for the fold change (FC) in experiment [1] and in experiment [2] were 7.6 and 8.1, respectively. Moreover, the inhibition in experiment [3] is 3%; in experiment [4], 72%; in experiment [5], 71%; in experiment [6], 0%; in experiment [7], 5%.

For the compound `Cc1ccc2c(c1)CC1CN(Cc3csc(N)c3C(=O)c3ccc(Cl)cc3)CCN21` (configuration not stated), the fold change (FC) in experiment [1] and in experiment [2] was 1 throughout. Besides, the inhibition came to 0% in experiment [3]; 13% in experiment [4]; 3% in experiment [5]; 6% in experiment [6]; 7% in experiment [7].

For the compound `Nc1sc(-c2ccccc2)c(CN(C2CCCCC2)C2CCCCC2)c1C(=O)c1ccc(Cl)cc1`, the results for the fold change (FC) in experiment [1] and in experiment [2] were 3.2 and 3.5, respectively. The inhibition in experiment [3] was 1%; in experiment [4] it was 28%; in experiment [5], 31%; in experiment [6], 6%; in experiment [7], 7%.

For the compound `Nc1scc(CN2CCC3(CC2)Oc2cccc(F)c2O3)c1C(=O)c1ccc(Cl)cc1`, the fold change (FC) is 6.3 in experiment [1] and 6.5 in experiment [2]. The inhibition in experiment [3] was found to be 1%; in experiment [4], 52%; in experiment [5], 56%; in experiment [6] it was 1%; in experiment [7], 7%.

Turning to `C=CCN(CC=C)Cc1c(-c2ccccc2)sc(N)c1C(=O)c1ccc(Cl)cc1`, the fold change (FC) in experiment [1] was 3.9; in experiment [2], 4.2. The inhibition was 1% in experiment [3]; 34% in experiment [4]; 36% in experiment [5]; 3% in experiment [6]; 5% in experiment [7].

Turning to `CN(Cc1ccccc1)Cc1csc(N)c1C(=O)c1ccc(Cl)cc1`, the figures for the fold change (FC) in experiment [1] and in experiment [2] were 4 and 4.4, respectively. For the same compound, the inhibition in experiment [3] came out at 1%; in experiment [4] it was 40%; in experiment [5], 42%; in experiment [6] it was 1%; in experiment [7], 7%.

Take `CC(C)(C)c1ccc2c(c1)OC1(CCN(Cc3csc(N)c3C(=O)c3ccc(Cl)cc3)CC1)O2`: the fold change (FC) is 6 in experiment [1] and 6.3 in experiment [2]. In addition, the inhibition in experiment [3] was found to be 0%; in experiment [4], 55%; in experiment [5] it was 51%; in experiment [6], 1%; in experiment [7] it was 12%.

On to `Cc1sc(N)c(C(=O)c2cccc(C(F)(F)F)c2)c1C`, for which the fold change (FC) is 1.6 in experiment [1] and 1.3 in experiment [2]. The inhibition worked out at 0% in experiment [3], 20% in experiment [4], 18% in experiment [5] and 0% in experiment [6].
